Tests used:
[1] = Metabolic stability in rat liver microsomes assessed as compound remaining at 1 uM after 30 mins; format: ADME, Microsome; conditions: read-out: Stability
[2] = target: T1, 11-beta-hydroxysteroid dehydrogenase 1 (Homo sapiens, UniProt P28845); assay: Inhibition of human recombinant 11beta-HSD1 expressed in HEK293 cells in presence of 3% human serum albumin; format: cell-based
Rattus norvegicus [3] = assay: AUC in rat at 0.5 mg/kg, iv; format: ADME, organism-based, Plasma; set-up: dose 0.5 mg/kg, route intravenous; conditions: in vivo
Method in brief: (§1)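 Single iv dose of 0.5 mg/kg in rat, cynomolgus monkey or dog. This dose group was run alongside a 2.0 mg/kg oral arm. Clearance, half-life, Vdss and AUC were taken from the iv arm.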

[4] = Oral bioavailability in dog at 2.0; format: ADME, organism-based, Canis lupus familiaris; conditions: in vivo
Method in brief: (§2)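 Oral bioavailability came from a 2.0 mg/kg po dose compared against an iv arm. The iv dose was 0.5 mg/kg in monkey, dog and one rat group, and 0.17 mg/kg in the other rat group.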

[5] = target: T1, 11-beta-hydroxysteroid dehydrogenase 1; assay: Inhibition of 11beta-HSD1 in human adipocytes; format: cell-based
Cynomolgus monkey [6] = assay: AUC in cynomolgus monkey at 0.5, iv; format: ADME, organism-based, Macaca fascicularis, Plasma; conditions: in vivo; method in brief: as §1
[7] = target: T1, 11-beta-hydroxysteroid dehydrogenase 1; assay: Inhibition of human cloned 11beta-HSD1 by scintillation proximity assay
[8] = Volume of distribution at steady state in dog at 0.5, iv; format: ADME, organism-based, Canis lupus familiaris; conditions: in vivo, read-out: Vdss; method in brief: as §1
Canis familiaris [9] = assay: Clearance in dog at 0.5 mg/kg, iv; format: ADME, organism-based, Canis lupus familiaris; set-up: dose 0.5 mg/kg, route intravenous; conditions: in vivo; method in brief: as §1
[10] = Half life in dog at 0.5, iv; format: ADME, organism-based, Canis lupus familiaris; conditions: in vivo; method in brief: as §1
[11] = Oral bioavailability in cynomolgus monkey at 2.0; format: ADME, organism-based, Macaca fascicularis; conditions: in vivo; method in brief: as §2
Rattus norvegicus [12] = assay: Clearance in rat at 0.5 mg/kg, iv; format: ADME, organism-based; set-up: dose 0.5 mg/kg, route intravenous; conditions: in vivo; method in brief: as §1
Cynomolgus monkey [13] = assay: Ex vivo inhibition of 11beta-HSD1 in orally dosed cynomolgus monkey mesenteric fat assessed as [3H][…] production; conditions: Macaca fascicularis, oral
[14] = target: T1, 11-beta-hydroxysteroid dehydrogenase 1; assay: Inhibition of human recombinant 11beta-HSD1 expressed in HEK293 cells; format: cell-based
[15] = Volume of distribution at steady state in cynomolgus monkey at 0.5, iv; format: ADME, organism-based, Macaca fascicularis; conditions: in vivo, read-out: Vdss; method in brief: as §1
[16] = Half life in cynomolgus monkey at 0.5, iv; format: ADME, organism-based, Macaca fascicularis; conditions: in vivo; method in brief: as §1
Plasma = assay: Drug level in of cynomolgus monkey plasma at 2 mg/kg, po; format: ADME, organism-based, Macaca fascicularis; set-up: dose 2 mg/kg, route oral; conditions: in vivo
Method in brief: (§3)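 Cynomolgus monkeys received an oral dose of 2 or 10 mg/kg and were sacrificed 2 h postdose. Mesenteric fat was excised and compound levels were determined in adipose (ng/g) and in plasma.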

[17] = target: T2, 11-beta-hydroxysteroid dehydrogenase type 2 (Homo sapiens, UniProt P80365); assay: Inhibition of 11beta-HSD2 by scintillation proximity assay
T2 sequence (P80365 whole entry): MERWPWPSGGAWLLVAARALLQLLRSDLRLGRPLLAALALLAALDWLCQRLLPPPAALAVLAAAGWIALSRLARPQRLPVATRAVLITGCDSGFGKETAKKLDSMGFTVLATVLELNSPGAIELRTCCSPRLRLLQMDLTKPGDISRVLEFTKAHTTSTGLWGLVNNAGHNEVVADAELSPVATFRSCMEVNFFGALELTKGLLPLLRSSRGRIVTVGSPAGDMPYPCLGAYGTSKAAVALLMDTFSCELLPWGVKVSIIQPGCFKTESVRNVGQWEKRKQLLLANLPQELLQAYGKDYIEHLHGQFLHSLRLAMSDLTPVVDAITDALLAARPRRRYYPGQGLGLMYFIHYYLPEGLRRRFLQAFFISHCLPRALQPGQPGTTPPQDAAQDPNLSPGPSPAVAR

Canis familiaris [18] = assay: AUC in dog at 0.5, iv; format: ADME, organism-based, Canis lupus familiaris, Plasma; conditions: in vivo; method in brief: as §1
[19] = Metabolic stability in human liver microsomes assessed as compound remaining at 1 uM after 30 mins; format: ADME, Microsome; conditions: read-out: Stability
[20] = Volume of distribution at steady state in rat at 0.5 mg/kg, iv; format: ADME, organism-based; set-up: dose 0.5 mg/kg, route intravenous; conditions: in vivo, read-out: Vdss; method in brief: as §1
[21] = Drug level in of cynomolgus monkey mesenteric fat at 10 mg/kg, po; format: ADME, organism-based, Macaca fascicularis; set-up: dose 10 mg/kg, route oral; conditions: in vivo; method in brief: as §3
[22] = Drug level in of cynomolgus monkey mesenteric fat at 2 mg/kg, po; format: ADME, organism-based, Macaca fascicularis; set-up: dose 2 mg/kg, route oral; conditions: in vivo; method in brief: as §3
[23] = Oral bioavailability in rat at 2.0 mg/kg; format: ADME, organism-based; conditions: in vivo; method in brief: as §2
[24] = Half life in rat at 0.5 mg/kg, iv; format: ADME, organism-based; set-up: dose 0.5 mg/kg, route intravenous; conditions: in vivo; method in brief: as §1
Cynomolgus monkey [25] = assay: Clearance in cynomolgus monkey at 0.5 mg/kg, iv; format: ADME, organism-based, Macaca fascicularis; set-up: dose 0.5 mg/kg, route intravenous; conditions: in vivo; method in brief: as §1
[26] = Inhibition of cynomolgus monkey recombinant 11beta-HSD1; set-up: species or system Macaca fascicularis
[27] = Clearance in rat; format: ADME, organism-based; conditions: in vivo
Rattus norvegicus [28] = assay: Clearance in rat at 0.17 mg/kg, iv; format: ADME, organism-based; set-up: dose 0.17 mg/kg, route intravenous; conditions: in vivo
Method in brief: (§4)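 Rats were given a single iv dose of 0.17 mg/kg, with a parallel 2.0 mg/kg oral arm. Clearance, half-life, Vdss and AUC were derived from the iv data.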

[29] = Half life in rat at 0.17 mg/kg, iv; format: ADME, organism-based; set-up: dose 0.17 mg/kg, route intravenous; conditions: in vivo; method in brief: as §4
[30] = Volume of distribution at steady state in rat at 0.17 mg/kg, iv; format: ADME, organism-based; set-up: dose 0.17 mg/kg, route intravenous; conditions: in vivo, read-out: Vdss; method in brief: as §4
Rattus norvegicus [31] = assay: AUC in rat at 0.17 mg/kg, iv; format: ADME, organism-based, Plasma; set-up: dose 0.17 mg/kg, route intravenous; conditions: in vivo; method in brief: as §4

T1 sequence (P28845 whole entry): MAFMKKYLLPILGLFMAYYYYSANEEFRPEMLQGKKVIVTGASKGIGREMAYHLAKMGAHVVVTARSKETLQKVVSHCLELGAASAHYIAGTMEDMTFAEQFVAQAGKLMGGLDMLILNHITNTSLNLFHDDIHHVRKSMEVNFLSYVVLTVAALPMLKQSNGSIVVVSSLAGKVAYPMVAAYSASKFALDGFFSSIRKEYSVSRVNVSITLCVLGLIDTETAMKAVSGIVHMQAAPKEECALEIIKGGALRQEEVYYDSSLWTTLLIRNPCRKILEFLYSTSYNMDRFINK

Row | remaining at 0.5 h, 1 µM [1] [%] | IC50 [2] [nM] | IC50 [5] [nM] | IC50 [7] [nM] | IC50 [14] [nM] | IC50 [17] [nM] | remaining at 0.5 h, 1 µM [19] [%] | Compound | other results
1 | 51 | 124 | 3 | 1.4 | 5.8 | > 10000 | > 90 | C[C@](O)(c1ccc(C(=O)N(C2CC2)[C@H]2CC[C@H](c3cccnc3)CC2)cc1)C(F)(F)F | AUC (Rattus norvegicus [3]): 481 ng·h/mL; bioavailability [4]: 4%; AUC (Cynomolgus monkey [6]): 1010 ng·h/mL; Vd [8]: 3.5 L/kg; CL (Canis familiaris [9]): 10 mL/min/kg; half-life [10]: 9.3 h; bioavailability [11]: 64%; CL (Rattus norvegicus [12]): 17 mL/min/kg; ED50 (Cynomolgus monkey [13]): 2 mg/kg; Vd [15]: 8.1 L/kg; half-life [16]: 11.2 h; Drug uptake (Plasma): 604 ng/mL; AUC (Canis familiaris [18]): 915 ng·h/mL; Vd [20]: 6.7 L/kg; Drug uptake [21]: 2890 ng/g; Drug uptake [22]: 1211 ng/mL; bioavailability [23]: 72%; half-life [24]: 4.5 h; CL (Cynomolgus monkey [25]): 8.3 mL/min/kg; IC50 [26]: 39 nM
2 | < 5 | 25 |  | 1.3 | 1.3 |  | 5 | CCN(C(=O)c1ccc([C@](C)(O)C(F)(F)F)cc1)C1CCCCC1 | clearance [27]: 51.7 mL/min/kg
3 | < 5 | 38 |  | 0.8 | 2.4 | > 10000 | 81 | C[C@](O)(c1ccc(C(=O)N(C2CCCCC2)C2CC2)cc1)C(F)(F)F | 
4 | > 90 | 155 | 9.8 | 1.3 | 16 | > 10000 | > 90 | C[C@](O)(c1ccc(C(=O)N(C2CC2)[C@H]2CC[C@H](c3ccccc3)CC2)cc1)C(F)(F)F | 
5 | < 5 | 123 |  | 6.1 | 18 | > 10000 | 9 | C[C@](O)(c1ccc(C(=O)N(C2CC2)[C@H]2CC[C@@H](c3ccccc3)CC2)cc1)C(F)(F)F | 
6 | 16 | 140 | 4.1 | 6.6 |  | > 10000 | 81 | C[C@](O)(c1ccc(C(=O)N(C2CC2)[C@H]2CC[C@H](F)CC2)cc1)C(F)(F)F | 
7 |  |  |  |  | 2.1 |  |  | C[C@H]1CCCCN1S(=O)(=O)c1ccc(C(C)(O)C(F)(F)F)cc1 (stereo partly drawn) | 
8 | > 90 | 161 | 3.4 | 0.7 | 12 | > 10000 | > 90 | C[C@](O)(c1ccc(C(=O)N(C2CC2)[C@H]2CC[C@H](c3ccc(C#N)cc3)CC2)cc1)C(F)(F)F | CL (Rattus norvegicus [28]): 1.83 mL/min/kg; half-life [29]: 15.7 h; Vd [30]: 2.5 L/kg; AUC (Rattus norvegicus [31]): 1590 ng·h/mL; bioavailability [23]: 29%
9 | 42 | 11 | 0.2 | 0.7 | 1.3 | > 10000 | > 90 | C[C@](O)(c1ccc(C(=O)N(C2CC2)[C@H]2CC[C@H](CCC#N)CC2)cc1)C(F)(F)F | CL (Rattus norvegicus [28]): 21.3 mL/min/kg; half-life [29]: 0.5 h; Vd [30]: 0.91 L/kg; AUC (Rattus norvegicus [31]): 393 ng·h/mL; bioavailability [23]: 83%
10 | < 5 | 163 |  | 2.6 | 24 |  | 17 | C[C@](O)(c1ccc(C(=O)N(CC(F)(F)F)C2CCCCC2)cc1)C(F)(F)F | 
11 | < 5 | 849 |  | 9 | 38 |  | 23 | CC(O)(c1ccc(C(=O)N(CC2CC2)C2CCCCC2)cc1)C(F)(F)F (racemic) | 

Reference: ChEMBL document CHEMBL1157534, “Discovery of novel, potent benzamide inhibitors of 11beta-hydroxysteroid dehydrogenase type 1 (11beta-HSD1) exhibiting oral activity in an enzyme inhibition ex vivo model” (J Med Chem, 2008)
